Drawing on PubChem BioAssay AID623886 (Johns Hopkins Ion Channel Center, 2012), this text covers outcome for five compounds.

Active and inactive are the calls of the source.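 The calls were made as follows: active = peak inhibition of the KCNQ2 potassium channel above 30% at some tested dose, plus a fitted dose response curve; inactive = no inhibition at any dose, or no curve.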

The assay deals with Potassium voltage-gated channel subfamily KQT member 2 (Rattus norvegicus) (UniProt O88943). Put plainly: block of rat KCNQ2 potassium channel – cell-based, FluxOR thallium flux, concentration-response, selectivity assay for KCNK9 inhibitor project, SAR follow-up (AID 623886). The settings on record: KCNQ2 cell line, FluxOR thallium flux fluorescence; series mostly up to 30 µM. The procedure, abridged: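 Test system: KCNQ2-expressing CHO cells; Timing: FluxOR dye loading 90 min, compound pre-exposure 20 min, both room temperature; Repeats: duplicate or more; Measure: fluorescence range-to-baseline ratio; Controls: XE-991 full block; Also added: K2SO4/Tl2SO4 stimulus (5x stock 25 mM, 7 mM); Signal: kinetic FluxOR fluorescence, 10 s baseline, 110 s post-stimulus.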
Chain of Potassium voltage-gated channel subfamily KQT member 2 (Rattus norvegicus) (O88943 whole entry, looked up): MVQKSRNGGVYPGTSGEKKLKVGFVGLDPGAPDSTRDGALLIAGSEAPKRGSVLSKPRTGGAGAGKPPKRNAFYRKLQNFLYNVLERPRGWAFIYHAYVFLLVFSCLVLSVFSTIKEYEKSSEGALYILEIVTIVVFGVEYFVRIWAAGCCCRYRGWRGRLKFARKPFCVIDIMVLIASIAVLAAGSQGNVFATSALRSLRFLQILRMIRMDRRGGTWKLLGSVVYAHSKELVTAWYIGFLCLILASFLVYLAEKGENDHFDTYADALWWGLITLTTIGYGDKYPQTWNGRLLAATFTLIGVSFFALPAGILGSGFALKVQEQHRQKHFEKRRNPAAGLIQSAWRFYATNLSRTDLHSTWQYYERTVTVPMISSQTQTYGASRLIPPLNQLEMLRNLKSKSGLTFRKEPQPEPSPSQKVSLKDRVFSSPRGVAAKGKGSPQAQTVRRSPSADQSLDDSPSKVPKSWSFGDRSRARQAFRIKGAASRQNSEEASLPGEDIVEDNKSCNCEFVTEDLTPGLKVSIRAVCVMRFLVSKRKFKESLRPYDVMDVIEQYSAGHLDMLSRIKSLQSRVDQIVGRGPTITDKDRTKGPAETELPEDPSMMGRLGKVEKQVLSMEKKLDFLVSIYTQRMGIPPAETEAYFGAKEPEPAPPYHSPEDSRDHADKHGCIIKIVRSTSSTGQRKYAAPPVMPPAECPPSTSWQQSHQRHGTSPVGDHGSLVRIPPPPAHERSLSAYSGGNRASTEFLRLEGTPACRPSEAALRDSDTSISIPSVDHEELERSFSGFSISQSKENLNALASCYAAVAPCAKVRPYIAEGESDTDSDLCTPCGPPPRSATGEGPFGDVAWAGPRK
Turning to `Cc1cccc(C(=O)Nc2cccc(C(=O)Nc3ccccc3)c2)c1`, the compound was classed as inactive. For `Cc1cccc(C(=O)Nc2ccccc2C(=O)Nc2ccccc2)c1`, the compound was classed as inactive.

As for `Cc1cccc(NC(=O)c2cccc(NC(=O)c3ccccc3)c2)c1`, the call was inactive. For the compound `Cc1cccc(NC(=O)c2ccccc2NC(=O)c2ccccc2)c1`, the call was inactive. On to `Cc1cccc(C(=O)Nc2ccc(C(=O)Nc3ccccc3)cc2)c1`, for which the outcome was inactive.
